Test results reported in ChEMBL document CHEMBL3822419, “Rational Design of Potent and Selective Inhibitors of an Epoxide Hydrolase Virulence Factor from Pseudomonas aeruginosa” (J Med Chem, 2016).
In brackets after ≈: the same amount, converted by molar mass.

Tests used:
[1] = Inhibition of Pseudomonas aeruginosa recombinant His-tagged CFTR inhibitory factor expressed in expressed in Top10 Escherichia coli cells assessed as formation of 6-methoxy-2-naphthaldehyde preincubated for 5 mins followed by addition of CMNGC as substrate measured for 10 mins in presence of BSA by fluorescent-based assay
Epoxide hydrolase 1 = molecular target: T1, Epoxide hydrolase 1 (Homo sapiens, UniProt P07099); assay: Inhibition of recombinant human mEH expressed in baculovirus expression system assessed as formation of 6-methoxy-2-naphthaldehyde preincubated for 5 mins followed by addition of CMNGC as substrate by fluorescent-based assay
T1 sequence (P07099 whole entry): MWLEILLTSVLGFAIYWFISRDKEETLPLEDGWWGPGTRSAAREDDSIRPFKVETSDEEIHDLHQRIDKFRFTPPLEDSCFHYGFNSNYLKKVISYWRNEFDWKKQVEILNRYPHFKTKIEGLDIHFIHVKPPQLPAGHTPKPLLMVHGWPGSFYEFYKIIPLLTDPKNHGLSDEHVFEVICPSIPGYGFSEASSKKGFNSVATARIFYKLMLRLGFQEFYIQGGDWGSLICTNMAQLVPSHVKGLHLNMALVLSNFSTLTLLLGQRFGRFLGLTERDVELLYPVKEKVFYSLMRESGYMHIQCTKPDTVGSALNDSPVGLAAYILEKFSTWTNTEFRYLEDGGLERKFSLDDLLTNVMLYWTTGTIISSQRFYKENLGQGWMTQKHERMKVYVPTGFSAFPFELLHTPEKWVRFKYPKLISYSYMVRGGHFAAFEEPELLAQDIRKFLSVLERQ

[2] = Cytotoxicity against human CFBE cells at 10 uM by Cytotox 96 non-radioactive cytotoxicity assay; format: cell-based
[3] = Agonist activity at thyroid hormone receptor in rat GH3 cells expressing TRE measured after 24 hrs in presence of T3 by luciferase reporter gene assay; format: cell-based; conditions: GH3, 24 h
Summary of the method: (§1)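 GH3.TRE-Luc cells grown in regular growth medium, then seeded into 24-well plates for 24 h. Cells exposed 24 h with or without T3 plus test chemical in DMSO, kept at 0.5% (v/v) in exposure medium. Viability by total protein (BCA assay). Luciferase activity read on lysed cells.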

[4] = molecular target: T2, Bifunctional epoxide hydrolase 2 (Homo sapiens, UniProt P34913); assay: Inhibition of recombinant human sEH expressed in insect High Five cells preincubated for 5 mins followed by addition of t-DPPO as substrate measured after 10 mins by liquid scintillation counter method; format: cell-based, BTI-TN-5B1-4
T2 sequence (P34913 whole entry): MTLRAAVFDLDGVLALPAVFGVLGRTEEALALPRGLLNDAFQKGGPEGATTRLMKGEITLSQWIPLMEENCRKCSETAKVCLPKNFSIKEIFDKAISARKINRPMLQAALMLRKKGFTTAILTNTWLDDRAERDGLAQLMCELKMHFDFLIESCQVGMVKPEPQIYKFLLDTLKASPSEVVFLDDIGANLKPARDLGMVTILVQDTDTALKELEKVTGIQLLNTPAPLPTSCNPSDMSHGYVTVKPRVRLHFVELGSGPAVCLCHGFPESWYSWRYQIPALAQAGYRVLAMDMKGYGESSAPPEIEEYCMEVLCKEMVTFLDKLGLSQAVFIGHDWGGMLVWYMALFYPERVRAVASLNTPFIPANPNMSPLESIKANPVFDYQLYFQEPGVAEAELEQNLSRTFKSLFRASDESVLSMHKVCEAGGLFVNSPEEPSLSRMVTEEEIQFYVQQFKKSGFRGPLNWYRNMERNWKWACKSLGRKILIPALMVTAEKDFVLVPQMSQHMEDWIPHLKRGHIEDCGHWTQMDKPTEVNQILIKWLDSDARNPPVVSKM

[5] = Stability in rat GH3 cells expressing TRE and luciferase gene assessed as percentage remaining at 10 uM measured after 24 hrs; format: ADME, cell-based; conditions: read-out: Stability
Summary of the method: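 Compound at 10 µM initial concentration incubated 24 h with GH3.TRE-Luc cells. Read-out is percentage of compound remaining, given as mean±SD.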

Liver microsome = assay: Half life in human liver microsomes measured after 60 mins in presence of NADPH by LC-MS/MS analysis; format: ADME; conditions: 1 h
[6] = Equilibrium solubility of the compound in sodium phosphate buffer at pH 7.4 measured after 24 hrs by LC-MS/MS analysis; format: physicochemical
GH3 = assay: Cytotoxicity against rat GH3 cells expressing TRE and luciferase gene assessed as cell viability; format: cell-based
Summary of the method: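 GH3.TRE-Luc cells were seeded in 24-well plates for 24 h, then exposed for 24 h to test chemical in DMSO (0.5% v/v final), with or without T3. Viability per well was taken as total protein by BCA assay. Compounds were tested up to 10 µM.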

[7] = Protein binding in Balb/c mouse plasma at 1 uM by rapid equilibrium dialysis method; format: ADME, cell-free
Summary of the method: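 Mouse plasma protein binding measured at 1 µM compound by rapid equilibrium dialysis.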

[8] = Antagonist activity at thyroid hormone receptor in rat GH3 cells expressing TRE at 10 uM measured after 24 hrs in presence of T3 by luciferase reporter gene assay; format: cell-based; conditions: GH3, 24 h; summary of the method: as §1
[9] = Stability in human liver microsomes assessed as compound remaining measured after 60 mins in presence of NADPH by LC-MS/MS analysis; format: ADME; conditions: read-out: Stability

In the case of `CCC(=O)Nc1cc(Br)c(Oc2ccc(O)c(C(C)C)c2)c(Br)c1`, the IC50 [1] is reported as 7.5 µM.

In the case of `CCOC(=O)CC(=O)Nc1cc(Cl)c(Oc2ccc(O)c(C(C)C)c2)c(Cl)c1`, the IC50 [1] is reported as 3.8 µM.

Work on `CCOC(=O)CCC(=O)Nc1cc(Br)c(Oc2ccc(O)c(C(C)C)c2)c(Br)c1` yielded an IC50 [1] of 5.5 µM.

Work on `CCC(=O)Nc1cc(Cl)c(Oc2ccc(O)c(-c3cccc(C#N)c3)c2)c(Cl)c1` yielded an IC50 [1] of 0.58 µM.

`CCC(=O)Nc1cc(Cl)c(Oc2ccc(O)c(-c3ccc(C(=O)NC)cc3)c2)c(Cl)c1` gave an IC50 [1] of 1.7 µM.

In the case of `CCOC(=O)CC(=O)Nc1cc(Br)c(Oc2ccc(OC)c(C(C)C)c2)c(Br)c1`, the IC50 [1] is reported as greater than 25 µM.

`CC(C)c1cc(Oc2c(Br)cc(NC(=O)CCC(=O)O)cc2Br)ccc1O` gave an IC50 [1] of 3.2 µM.

In the case of `CCC(=O)Nc1cc(Cl)c(Oc2ccc(O)c(-c3ccc(NC(C)=O)cc3)c2)c(Cl)c1`, the IC50 [1] is reported as 15.6 µM.

With `CCOC(=O)CC(=O)Nc1cc(Br)c(Oc2cccc(C(C)C)c2)c(Br)c1` the IC50 [1] was greater than 50 µM.

Work on `CCCCCCCCCSC(C)C(N)=O` (configuration not stated) yielded an IC50 (Epoxide hydrolase 1) of 6 µM.

`CCOC(=O)CC(=O)Nc1cc(Cl)c(Oc2ccc(O)cc2)c(Cl)c1` showed an IC50 [1] greater than 50 µM.

With `CCOC(=O)CC(=O)Nc1ccc(Oc2ccc(O)c(C(C)C)c2)c(Cl)c1` the IC50 [1] was 11.6 µM.

In the case of `CCC(=O)Nc1cc(Cl)c(Oc2ccc(O)c(-c3ccc(NC(N)=O)cc3)c2)c(Cl)c1`, the Activity [2] is reported as “Non-toxic”, the EC50 [3] is reported as greater than 10 µM and the IC50 [4] is reported as 7.5 µM. It also gave a remaining at 24 h, 10 µM [5] of 103%, a t1/2 (Liver microsome) of 29 min and a solubility thermodynamic at 24 h [6] of 21 µM (≈ 9.67 µg/mL). The Activity (GH3) was “Non-toxic”, the IC50 [1] was 0.29 µM and the PPB [7] was greater than 99%. For the same compound, the IC50 (Epoxide hydrolase 1) was 26.3 µM and the inhibition at 10 µM [8] was 28%.

`CCOC(=O)CC(=O)Nc1cc(Cl)c(Oc2ccc(O)cc2Br)c(Cl)c1` showed an IC50 [1] of 29.3 µM.

With `CC(C)c1cc(Oc2c(Br)cc(N)cc2Br)ccc1O` the IC50 [1] was 9.7 µM.

Compound `CCOC(=O)CC(=O)Nc1cc(Cl)c(Oc2ccc(O)c(C(F)(F)F)c2)c(Cl)c1` has an IC50 [1] of 3 µM.

With `CCC(=O)Nc1cc(Cl)c(Oc2ccc(O)c(-c3ccc(C(N)=O)cc3)c2)c(Cl)c1` the Activity [2] was “Non-toxic”, the EC50 [3] was greater than 10 µM and the IC50 [4] was 8.6 µM. For the same compound, the remaining at 24 h, 10 µM [5] was 106%, the t1/2 (Liver microsome) was 15 min and the solubility thermodynamic at 24 h [6] was 0.17 µM (≈ 0.0757 µg/mL). For the same compound, the Activity (GH3) was “Non-toxic”, the IC50 [1] was 0.35 µM and the PPB [7] was greater than 99%. For the same compound, the IC50 (Epoxide hydrolase 1) was 17.2 µM and the inhibition at 10 µM [8] was 66%.

`CCC(=O)Nc1cc(Cl)c(Oc2ccc(O)c(-c3ccc(C#N)cc3)c2)c(Cl)c1` gave an IC50 [1] of 11.9 µM.

With `CC(=O)Nc1cc(Br)c(Oc2ccc(O)c(C(C)C)c2)c(Br)c1` the IC50 [1] was 8.8 µM.

In the case of `CCC(=O)Nc1cc(Cl)c(Oc2ccc(O)c(-c3cccc(C(N)=O)c3)c2)c(Cl)c1`, the IC50 [1] is reported as 0.46 µM.

With `CCOC(=O)CC(=O)Nc1cc(Br)c(Oc2ccc(O)c(C(C)C)c2)c(Br)c1` the IC50 [1] was 6.7 µM.

`C#Cc1cc(Oc2c(Cl)cc(NC(=O)CC(=O)OCC)cc2Cl)ccc1O` gave an IC50 [1] of 2.9 µM.

`CCC(=O)Nc1cc(Cl)c(Oc2ccc(O)c(-c3ccccc3)c2)c(Cl)c1` showed an IC50 [1] of 1.4 µM and a remaining at 1 h [9] of 63%.

Compound `CCC(=O)Nc1cc(Cl)c(Oc2ccc(O)c(-c3ccc(S(N)(=O)=O)cc3)c2)c(Cl)c1` has an IC50 [1] of 2 µM.

Compound `CCOC(=O)CC(=O)Nc1cc(Cl)c(Oc2ccc(O)c(I)c2)c(Cl)c1` has an IC50 [1] of 3.8 µM.

For `CCC(=O)Nc1cc(Cl)c(Oc2ccc(O)c(-c3ccc(C(=O)O)cc3)c2)c(Cl)c1`, the IC50 [1] was 10.5 µM.

`CCC(=O)Nc1cc(Cl)c(Oc2ccc(O)c(-c3ccc(C(C)=O)cc3)c2)c(Cl)c1` gave an EC50 [3] greater than 10 µM, an IC50 [4] of 7.7 µM and a remaining at 24 h, 10 µM [5] of 74%. For the same compound, the t1/2 (Liver microsome) was 5.7 min, the solubility thermodynamic at 24 h [6] was less than 0.04 µM and the IC50 [1] was 0.35 µM. For the same compound, the PPB [7] was greater than 99%, the IC50 (Epoxide hydrolase 1) was 97.8 µM and the inhibition at 10 µM [8] was 33%.

Compound `CCOC(=O)CC(=O)Nc1cc(Cl)c(Oc2ccc(O)c(Br)c2)c(Cl)c1` has an IC50 [1] of 4.9 µM.
